In assay [1] the test system is Aspergillus fumigatus. As to the kind of experiment: Minimum inhibitory concentration (MIC) against Aspergillus fumigatus. Type of assay: functional. The procedure, abridged: (§1)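 Broth microdilution in Sabouraud's glucose broth. Final inocula 1×10^5 cells/mL for the yeast (C. albicans) and 1×10^5 conidia/mL for the mold (A. fumigatus) and the dermatophyte (T. asteroides). MIC read as the fungistatic end point. Lowest value of duplicated experiments.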

For assay [2], the system named is Candida albicans. As to the kind of experiment: Inhibitory effect on pseudomycelium formation of candida albicans. The format is functional. Conditions: read-out: MEC. The gist of the method: (§2)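 C. albicans KE-2 (clinical isolate), final inoculum 1×10^6 yeast cells/mL in EMEM with 20% calf serum. Compounds serially diluted by the microtiter dilution system used for MICs. After incubation, wells Giemsa-stained (5% in phosphate buffer) and examined microscopically. MEC (μg/mL) = lowest concentration preventing typical pseudomycelium formation. Lowest value of duplicated experiments.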

The subject of assay [3] is Candida albicans. As to the kind of experiment: Minimum inhibitory concentration (MIC) against Candida albicans. Type of assay: functional. The procedure, abridged:
as §1

Assay [4] relates to Trichophyton benhamiae. As to the kind of experiment: (§3) Minimum inhibitory concentration against Trichophyton asteroides. The format is functional. The gist of the method: as §1
Assay [5] is described as follows: as §3. The format is functional. Conditions: Trichophyton benhamiae. The procedure, abridged: as §1
In assay [6] the test system is Candida albicans. As to the kind of experiment: Minimum inhibitory concentration against Candida albicans IFO 1060. Type of assay: functional. The procedure, abridged:
(§4)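 Agar dilution on Sabouraud's glucose agar. Inocula 1×10^6 cells/mL for the yeast strains (C. albicans IFO 1060, 1388) and 1×10^6 conidia/mL for the dermatophytes (T. mentagrophytes IFO 5809, 5810; T. rubrum IFO 5467, 5807). MIC in μg/mL, lowest value of duplicated experiments.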

Assay [7] deals with Candida albicans. As to the kind of experiment: Minimum inhibitory concentration against Candida albicans IFO 1388. The format is functional. The procedure, abridged: as §4
The test system of assay [8] is Trichophyton benhamiae. As to the kind of experiment: Minimum inhibitory concentration against Trichophyton mentagrophytes IFO 5809. The format is functional, Arthroderma benhamiae. The procedure, abridged:
as §4

Assay [9] has as its system Trichophyton benhamiae. As to the kind of experiment: Minimum inhibitory concentration against Trichophyton mentagrophytes IFO 5810. The format is functional, Arthroderma benhamiae. The procedure, abridged:
as §4

The subject of assay [10] is Trichophyton rubrum. As to the kind of experiment: Minimum inhibitory concentration against Trichophyton rubrum IFO 5807. The format is functional. The gist of the method: as §4
Assay [11] deals with Trichophyton rubrum. As to the kind of experiment: Minimum inhibitory concentration against Trichophyton rubrum IFO 5467.
The test system of assay [12] is Trichophyton rubrum. As to the kind of experiment: Minimum inhibitory concentration against Trichophyton rubrum IFO 5467. The format is functional. The procedure, abridged:
as §4

Assay [13] deals with Aspergillus fumigatus. As to the kind of experiment: (§5) Minimum inhibitory concentration against Aspergillus fumigatus. The format is functional. The procedure, abridged:
as §1

In assay [14] the test system is Candida albicans. As to the kind of experiment: Inhibition of pseudomycelium formation of Candida albicans. Conditions: read-out: MEC. Type of assay: functional. The gist of the method:
as §2

The nature of assay [15]: as §5. To be noted: Trichophyton benhamiae. The format is functional, trichophyton asteroides. The gist of the method: as §1
Assay [16] has as its system Trichophyton benhamiae. As to the kind of experiment: Minimum inhibitory concentration against Trichophyton mentagrophyte IFO 5809. Type of assay: functional. The procedure, abridged:
as §4

In assay [17] the test system is Trichophyton benhamiae. As to the kind of experiment: Minimum inhibitory concentration against Trichophyton mentagrophyte IFO 5810. Type of assay: functional. The procedure, abridged: as §4

In general, MIC refers to the lowest concentration found to suppress growth. Low values mean inhibition by little substance, high ones a need for much substance.

In brackets after ≈: the same amount, converted by molar mass. Some results are limits rather than exact numbers.

Regarding `C=C(c1ccccc1OCCc1ccc(Cl)cc1)n1ccnc1`, the minimal inhibitory concentration (MIC) amounted to 0.4 µg/mL (≈ 1.23 µM) in [1], 25 µg/mL (≈ 77 µM) in assay [3] and 0.1 µg/mL (≈ 0.308 µM) in assay [4]. The minimal effective concentration in assay [2] turned out to be 1.25 µg/mL.

`c1ccc(C(n2ccnc2)n2ccnc2)cc1`: the minimum inhibitory concentration (MIC) in assay [1], in assay [3] and in [5] was more than 100 µg/mL throughout.

As for `C=C(c1cc(Cl)ccc1OCc1ccccc1)n1ccnc1`, the MIC in assay [1] turned out to be 3.1 µg/mL (≈ 9.97 µM); in [6] it was 12.5 µg/mL (≈ 40.2 µM); in assay [7], 12.5 µg/mL (≈ 40.2 µM); in assay [3], 6.2 µg/mL (≈ 19.9 µM); in assay [4], 0.1 µg/mL (≈ 0.322 µM); in [8], 1.6 µg/mL (≈ 5.15 µM). For the same compound, the minimal inhibitory concentration (MIC) in assay [9] was 1.6 µg/mL (≈ 5.15 µM); in [10], 0.8 µg/mL (≈ 2.57 µM); in [11], 1.6 µg/mL (≈ 5.15 µM).

On to `CC=C(c1ccccc1OCc1ccc(Cl)c(Cl)c1)n1ccnc1`, for which the MIC in assay [1] worked out at 0.4 µg/mL (≈ 1.11 µM); in assay [6], 6.3 µg/mL (≈ 17.5 µM); in assay [7] it was 12.5 µg/mL (≈ 34.8 µM); in assay [3], 6.2 µg/mL (≈ 17.3 µM); in assay [4], 0.1 µg/mL (≈ 0.278 µM); in [8], 0.8 µg/mL (≈ 2.23 µM). Also, the MIC in assay [9], in assay [12] and in [10] was 0.8 µg/mL (≈ 2.23 µM) each time.

Turning to `c1ccc(C(c2ccccc2)(n2ccnc2)n2ccnc2)cc1`, the figures for the MIC in [1], in assay [3] and in assay [5] were more than 100 µg/mL, more than 100 µg/mL and 0.8 µg/mL (≈ 2.66 µM), respectively.

For `C=C(c1ccccc1OCc1cccc(Cl)c1)n1ccnc1` [CROCONAZOLE], the MIC was determined as 3.1 µg/mL (≈ 9.97 µM) in [1]; 6.3 µg/mL (≈ 20.3 µM) in assay [6]; 12.5 µg/mL (≈ 40.2 µM) in assay [7]; 3.1 µg/mL (≈ 9.97 µM) in [3]; 0.1 µg/mL (≈ 0.322 µM) in assay [4]; 0.8 µg/mL (≈ 2.57 µM) in assay [8]. Moreover, the minimum inhibitory concentration (MIC) stood at 0.8 µg/mL (≈ 2.57 µM) in assay [9], 0.4 µg/mL (≈ 1.29 µM) in assay [12] and 0.4 µg/mL (≈ 1.29 µM) in assay [10].

As to `CC(C)(n1ccnc1)n1ccnc1`, the MIC in [13], in assay [3] and in assay [5] was more than 100 µg/mL in each case.

As to `C=C(c1ccccc1OCc1ccsc1Cl)n1ccnc1`, the minimal inhibitory concentration (MIC) in [1] turned out to be 1.6 µg/mL (≈ 5.05 µM); in [6], 12.5 µg/mL (≈ 39.5 µM); in assay [7], 12.5 µg/mL (≈ 39.5 µM); in [3], 6.2 µg/mL (≈ 19.6 µM); in assay [4] it was 0.1 µg/mL (≈ 0.316 µM); in assay [8], 1.6 µg/mL (≈ 5.05 µM). For the same compound, the MIC was determined as 0.8 µg/mL (≈ 2.53 µM) in assay [9], 0.4 µg/mL (≈ 1.26 µM) in [12] and 0.8 µg/mL (≈ 2.53 µM) in assay [10]. Also, the minimal effective concentration in [14] turned out to be 0.8 µg/mL.

With `C/C=C(/c1ccccc1OCc1ccc(Cl)cc1)n1ccnc1`, the MIC turned out to be 3.1 µg/mL (≈ 9.54 µM) in assay [1]; 12.5 µg/mL (≈ 38.5 µM) in [6]; 12.5 µg/mL (≈ 38.5 µM) in assay [7]; 6.2 µg/mL (≈ 19.1 µM) in assay [3]; 0.1 µg/mL (≈ 0.308 µM) in assay [4]; 1.6 µg/mL (≈ 4.93 µM) in assay [8]. Further, the results for the MIC in assay [9], in assay [12] and in [10] were 0.8 µg/mL (≈ 2.46 µM), 0.8 µg/mL (≈ 2.46 µM) and 1.6 µg/mL (≈ 4.93 µM), respectively.

Regarding `CC(c1cccc(OCc2ccc(Cl)cc2)c1)(n1ccnc1)n1ccnc1`, the minimal inhibitory concentration (MIC) in assay [1], in assay [3] and in assay [15] was more than 100 µg/mL in each case.

In the case of `CC(C)=C(c1ccccc1OCc1ccc(Cl)cc1)n1ccnc1`, the MIC was determined as 6.2 µg/mL (≈ 18.3 µM) in assay [1]; 12.5 µg/mL (≈ 36.9 µM) in assay [6]; 12.5 µg/mL (≈ 36.9 µM) in assay [7]; 3.1 µg/mL (≈ 9.15 µM) in assay [3]; 0.1 µg/mL (≈ 0.295 µM) in [4]; 1.6 µg/mL (≈ 4.72 µM) in assay [8]. Moreover, the figures for the MIC in assay [9], in assay [12] and in assay [10] were 0.8 µg/mL (≈ 2.36 µM), 1.6 µg/mL (≈ 4.72 µM) and 0.8 µg/mL (≈ 2.36 µM), respectively.

In the case of `C/C=C(\c1ccccc1OCc1ccc(Cl)cc1)n1ccnc1`, the MIC in assay [1] amounted to 3.1 µg/mL (≈ 9.54 µM); in assay [6] it was 12.5 µg/mL (≈ 38.5 µM); in assay [7], 12.5 µg/mL (≈ 38.5 µM); in [3] it was 6.2 µg/mL (≈ 19.1 µM); in assay [4] it was 0.1 µg/mL (≈ 0.308 µM); in assay [8], 0.8 µg/mL (≈ 2.46 µM). Further, the MIC in [9], in [12] and in assay [10] was 0.8 µg/mL (≈ 2.46 µM) each time.

In the case of `C=C(c1ccccc1SCc1ccc(Cl)cc1)n1ccnc1`, the minimum inhibitory concentration (MIC) is 0.8 µg/mL (≈ 2.45 µM) in assay [1], 50 µg/mL (≈ 153 µM) in [3] and 0.1 µg/mL (≈ 0.306 µM) in assay [5].

On to `Clc1ccccc1C(c1ccccc1)(c1ccccc1)n1ccnc1` [CLOTRIMAZOLE], for which the minimal inhibitory concentration (MIC) was 6.3 µg/mL (≈ 18.3 µM) in [6]; 12.5 µg/mL (≈ 36.2 µM) in [7]; 0.8 µg/mL (≈ 2.32 µM) in [16]; 0.4 µg/mL (≈ 1.16 µM) in assay [17]; 0.8 µg/mL (≈ 2.32 µM) in assay [12]; 0.8 µg/mL (≈ 2.32 µM) in assay [10].

Turning to `CC(c1ccccc1)(n1ccnc1)n1ccnc1`, the MIC in assay [1], in assay [3] and in assay [5] was more than 100 µg/mL each time.

Take `C=C(c1ccccc1OCCC(C)C)n1ccnc1`: the MIC came out at 0.4 µg/mL (≈ 1.56 µM) in assay [1], 25 µg/mL (≈ 97.5 µM) in [3] and 0.1 µg/mL (≈ 0.39 µM) in assay [4]. In addition, in [14], the minimal effective concentration came out at 0.63 µg/mL.

For `C=C(c1ccccc1OCc1ccc(Cl)cc1)n1ccnc1`, the MIC in assay [1] worked out at 3.1 µg/mL (≈ 9.97 µM); in assay [6] it was 6.3 µg/mL (≈ 20.3 µM); in assay [7] it was 12.5 µg/mL (≈ 40.2 µM); in [3], 6.2 µg/mL (≈ 19.9 µM); in [4], 0.1 µg/mL (≈ 0.322 µM); in assay [8], 1.6 µg/mL (≈ 5.15 µM). Further, the MIC in [9], in [12] and in assay [10] was 0.8 µg/mL (≈ 2.57 µM) throughout.

With `CC(C)COc1ccccc1/C(=C\CN(C)C)n1ccnc1`, the MIC in assay [1] was more than 100 µg/mL; in [3], more than 100 µg/mL; in [4], 6.3 µg/mL (≈ 21 µM). In addition, the minimal effective concentration in assay [14] amounted to 0.16 µg/mL.

As for `C=C(c1cc(Cl)ccc1OCc1ccc(Cl)cc1)n1ccnc1`, the minimal inhibitory concentration (MIC) came out at 3.1 µg/mL (≈ 8.98 µM) in [1]; 12.5 µg/mL (≈ 36.2 µM) in assay [6]; 12.5 µg/mL (≈ 36.2 µM) in [7]; 12.5 µg/mL (≈ 36.2 µM) in assay [3]; 0.1 µg/mL (≈ 0.29 µM) in [4]; 1.6 µg/mL (≈ 4.63 µM) in assay [8]. Besides, the MIC in assay [9] stood at 1.6 µg/mL (≈ 4.63 µM); in assay [12], 0.8 µg/mL (≈ 2.32 µM); in assay [10], 0.8 µg/mL (≈ 2.32 µM).

As to `CC(c1ccc(Cl)cc1)(n1ccnc1)n1ccnc1`, the MIC in assay [1], in [3] and in [5] was more than 100 µg/mL throughout.

On to `C=C(c1cc(Cl)ccc1OC(C)C)n1ccnc1`, for which the MIC in assay [1] was 0.8 µg/mL (≈ 3.04 µM); in assay [3], 50 µg/mL (≈ 190 µM); in assay [4] it was 0.1 µg/mL (≈ 0.381 µM). In addition, in [14], the minimal effective concentration is 5 µg/mL.

In the case of `C=C(c1ccc(Cl)cc1)n1ccnc1`, the MIC in assay [1] came out at 100 µg/mL (≈ 489 µM); in assay [3], 100 µg/mL (≈ 489 µM); in [4] it was 25 µg/mL (≈ 122 µM). In addition, the minimal effective concentration in assay [14] was more than 20 µg/mL.

For `CCCCOc1ccccc1C(=C(C)C)n1ccnc1`, the values for the MIC in assay [1], in assay [3] and in assay [4] were 1.6 µg/mL (≈ 5.92 µM), 50 µg/mL (≈ 185 µM) and 0.1 µg/mL (≈ 0.37 µM), respectively. For the same compound, the minimal effective concentration in assay [14] amounted to 0.31 µg/mL.

Source of the values: ChEMBL document CHEMBL1123801, “Synthesis and antifungal activity of new 1-vinylimidazoles” (1987).
